Measured values: ChEMBL document CHEMBL4819015, “Design, synthesis, and biological evaluation of hederagenin derivatives with improved aqueous solubility and tumor resistance reversal activity” (Eur J Med Chem, 2021)
≈ marks a conversion by molar mass, not a printed value.

Tests used:
[1] = Induction of apoptosis in human KBV cells assessed as accumulation of cells in Sub-G1 phase at 10 uM measured by flowcytometry method (reference value: 1.9%); format: functional
[2] = target: T1, ATP-dependent translocase ABCB1 (Homo sapiens, UniProt P08183); test: Reversal of P-glycoprotein mediated multidrug resistance in human KBV cells assessed as paclitaxel-mediated apoptosis by measuring accumulation of cells in Sub-G1 phase in at 5 uM measured by flowcytometry method (Rvb (paclitaxel)= 2.1%); format: cell-based
[3] = Stability of compound in presence of Porcine liver esterase assessed as residual activity at pH 7.4 measured after 24 hrs; format: ADME; settings: pig, read-out: Stabilty
Outline: (§1)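 Compound in PBS pH 7.4 with porcine liver esterase, shaken at 37 °C. Aliquots were taken at set times, diluted 10-fold and centrifuged at 14,000 rpm for 5 min. Supernatants were run on C18 HPLC with isocratic 95% methanol/water (0.1% TFA) at 1 mL/min, UV 306 nm. Percent remaining is relative to the 0 h sample.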

[4] = target: T1, ATP-dependent translocase ABCB1; test: Inhibition of P-glycoprotein mediated Flutax1 efflux in human KBV cells assessed as Flutax1 accumulation at 5 uM […] by flowcytometry; format: cell-based
[5] = Stability of compound in presence of Porcine liver esterase assessed as residual activity at pH 7.4 measured after 12 hrs; format: ADME; settings: pig, read-out: Stabilty; outline: as §1
[6] = Cytotoxicity against human KBV cells assessed as cell survival at 10 uM measured after 72 hrs by MTT assay; format: functional; settings: read-out: Activity
Outline: (§2)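 KBV or MCF-7T cells were grown in DMEM with 10% heat-inactivated FCS, penicillin/streptomycin, 37 °C and 5% CO2, with periodic 10 nM paclitaxel to keep resistance; cells were used in exponential phase. Cells were exposed to test articles for 72 h, given MTT for about 2 h, the medium was removed and DMSO added. A570 gave the survival rate.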

[7] = target: T1, ATP-dependent translocase ABCB1; test: Inhibition of P-glycoprotein mediated Rhodamine-123 efflux in human MCF-7T cells assessed as Rhodamine-123 accumulation measured after 2 hrs by flowcytometry; format: cell-based; settings: dose 5-10 µM
Outline: (§3)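 KBV or MCF-7T cells were pretreated with or without compound for 2 h, then loaded with rhodamine 123 for 30 min. Cells were harvested and washed three times in PBS. Flow cytometry of 10,000 cells gave mean fluorescence intensity; mean ± SD, n = 3.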

[8] = target: T1, ATP-dependent translocase ABCB1; test: Inhibition of P-glycoprotein mediated Flutax1 efflux in human KBV cells assessed as Flutax1 accumulation at 10 uM measured after 2 hrs by flowcytometry; format: cell-based; settings: mcf-t, in the assay text read “human MCF-7T cells” for “human KBV cells”
[9] = Stability of compound in presence of Porcine liver esterase assessed as residual activity at pH 7.4 measured after 4 hrs; format: ADME; settings: pig, read-out: Stabilty; outline: as §1
[10] = target: T1, ATP-dependent translocase ABCB1; test: Inhibition of P-glycoprotein mediated Rhodamine-123 efflux in human KBV cells assessed as Rhodamine-123 accumulation measured after 2 hrs by flowcytometry; format: cell-based; settings: dose 5-10 µM; outline: as §3
[11] = target: T1, ATP-dependent translocase ABCB1; test: Reversal of P-glycoprotein mediated multidrug resistance in human KBV cells assessed as potentiation of paclitaxel-induced cytotoxicity by measuring cell survival rate at 10 uM measured after 72 hrs by MTT assay; format: cell-based; outline: as §2
[12] = target: T1, ATP-dependent translocase ABCB1; test: Reversal of P-glycoprotein mediated multidrug resistance in human KBV cells assessed as paclitaxel-mediated apoptosis by measuring accumulation of cells in Sub-G1 phase in at 10 uM measured by flowcytometry method (Rvb (paclitaxel)= 2.1%); format: cell-based
[13] = Aqueous solubility of compound in deionized water at 37 degC measured by UV-vis spectrophotometry
[14] = Cytotoxicity against human MCF-T cells assessed as cell survival measured after 72 hrs by MTT assay; format: functional, cell-based; outline: as §2
[15] = Antitumour activity against human KBV cells xenografted in nude mouse assessed as paclitaxel-mediated tumour growth inhibition at 10 mg/kg; format: functional; settings: read-out: TGI
[16] = Antiproliferative activity against human KBV cells in presence of 100 nM Paclitaxel; format: functional, cell-based; outline: as §2
[17] = Cytotoxicity against human KBV cells assessed as cell survival measured after 72 hrs by MTT assay; format: functional, cell-based; outline: as §2

T1 sequence (P08183 whole entry): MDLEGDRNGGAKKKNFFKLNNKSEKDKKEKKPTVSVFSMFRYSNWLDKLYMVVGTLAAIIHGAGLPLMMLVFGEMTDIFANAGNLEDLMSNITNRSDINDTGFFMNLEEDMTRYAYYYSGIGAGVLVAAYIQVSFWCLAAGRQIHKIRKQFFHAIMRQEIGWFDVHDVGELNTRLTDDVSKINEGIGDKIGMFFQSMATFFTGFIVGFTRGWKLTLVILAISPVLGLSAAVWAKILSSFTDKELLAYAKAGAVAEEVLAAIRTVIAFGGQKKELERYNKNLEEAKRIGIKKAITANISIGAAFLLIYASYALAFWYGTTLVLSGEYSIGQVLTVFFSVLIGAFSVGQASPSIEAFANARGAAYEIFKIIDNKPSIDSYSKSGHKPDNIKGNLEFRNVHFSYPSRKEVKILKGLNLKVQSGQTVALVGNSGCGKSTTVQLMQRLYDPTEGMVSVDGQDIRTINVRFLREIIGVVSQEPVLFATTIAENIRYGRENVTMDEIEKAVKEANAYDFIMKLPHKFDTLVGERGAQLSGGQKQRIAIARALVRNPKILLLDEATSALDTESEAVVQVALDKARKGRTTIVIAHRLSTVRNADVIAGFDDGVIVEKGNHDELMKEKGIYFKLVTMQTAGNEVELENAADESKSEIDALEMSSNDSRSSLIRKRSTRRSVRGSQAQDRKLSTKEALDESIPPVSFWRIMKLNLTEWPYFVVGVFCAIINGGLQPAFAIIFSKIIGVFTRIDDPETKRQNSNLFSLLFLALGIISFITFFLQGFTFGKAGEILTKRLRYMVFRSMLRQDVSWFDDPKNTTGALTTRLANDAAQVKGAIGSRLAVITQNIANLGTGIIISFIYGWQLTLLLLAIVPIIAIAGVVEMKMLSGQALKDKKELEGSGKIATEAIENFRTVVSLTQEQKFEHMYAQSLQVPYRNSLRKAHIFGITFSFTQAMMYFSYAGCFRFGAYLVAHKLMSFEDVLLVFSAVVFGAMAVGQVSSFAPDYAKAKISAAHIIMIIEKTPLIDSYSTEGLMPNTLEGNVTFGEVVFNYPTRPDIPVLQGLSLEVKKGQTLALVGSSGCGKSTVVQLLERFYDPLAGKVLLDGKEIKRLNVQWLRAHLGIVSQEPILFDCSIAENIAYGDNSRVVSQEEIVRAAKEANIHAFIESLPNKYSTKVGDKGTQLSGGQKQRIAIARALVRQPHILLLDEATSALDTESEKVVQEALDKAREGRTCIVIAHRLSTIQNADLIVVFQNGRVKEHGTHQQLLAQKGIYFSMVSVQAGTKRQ

SMILES | viability at 10 µM [6] [%] | cell survival rate [11] [%] | further results
COc1ccc(CCN(C)CCCC(C#N)(c2ccc(OC)c(OC)c2)C(C)C)cc1OC (centres undefined) | – | – | Activity [1]: 2.4%; Activity [2]: 40.6%
CC1(C)CC[C@]2(C(=O)OCc3ccccc3)CC[C@]3(C)C(=CC[C@@H]4[C@@]5(C)Cc6nccnc6[C@@](C)(COC(=O)CCC(=O)OCCOCCOCCOCCO)[C@@H]5CC[C@]43C)[C@@H]2C1 | 90.3 | 11.97 | remaining at 24 h [3]: 78.9%; Activity [4]: Active; remaining at 12 h [5]: 81.8%; Activity [7]: Dose-Dependent Effect; Activity [8]: Active; remaining at 4 h [9]: 98.3%; Activity [1]: 2.4%; Activity [10]: Dose-Dependent Effect; Activity [12]: 48.9%; solubility ([13]; pH 7.4, read-out: solubility): 21.6 µg/mL (≈ 24.7 µM); Activity [2]: 20.7%
CC1(C)CC[C@]2(C(=O)N3CCCCC3)CC[C@]3(C)C(=CC[C@@H]4[C@@]5(C)Cc6nccnc6[C@@](C)(CO)[C@@H]5CC[C@]43C)[C@@H]2C1 | 59.4 | 25.27 | –
Cc1nc2c(s1)C[C@@]1(C)[C@@H](CC[C@]3(C)[C@@H]1CC=C1[C@@H]4CC(C)(C)CC[C@]4(C(=O)OCc4ccccc4)CC[C@]13C)[C@]2(C)CO | 98.6 | 27.85 | –
CN1CCN(C(=O)[C@]23CCC(C)(C)C[C@H]2C2=CC[C@@H]4[C@@]5(C)Cc6nccnc6[C@@](C)(CO)[C@@H]5CC[C@@]4(C)[C@]2(C)CC3)CC1 | 124 | 23.51 | –
CC1(C)CC[C@]2(C(=O)OCC(=O)OCCOCCOCCOCCO)CC[C@]3(C)C(=CC[C@@H]4[C@@]5(C)Cc6nccnc6[C@@](C)(CO)[C@@H]5CC[C@]43C)[C@@H]2C1 | 75.4 | 25.88 | –
CC1(C)CC[C@]2(C(=O)N3CCOCC3)CC[C@]3(C)C(=CC[C@@H]4[C@@]5(C)Cc6nccnc6[C@@](C)(CO)[C@@H]5CC[C@]43C)[C@@H]2C1 | 110 | 16.37 | –
CC[C@]1(O)C[C@H]2CN(CCc3c([nH]c4ccccc34)[C@@](C(=O)OC)(c3cc4c(cc3OC)N(C=O)[C@H]3[C@@](O)(C(=O)OC)[C@H](OC(C)=O)[C@]5(CC)C=CCN6CC[C@]43[C@@H]65)C2)C1 [VINCRISTINE] | – | – | IC50 [14]: 9.45 nM
CC1(C)CC[C@]2(C(=O)O)CC[C@]3(C)C(=CC[C@@H]4[C@@]5(C)Cc6cn[nH]c6[C@@](C)(CO)[C@@H]5CC[C@]43C)[C@@H]2C1 | 109 | 99.31 | –
CC1(C)CC[C@]2(C(=O)OCc3ccccc3)CC[C@]3(C)C(=CC[C@@H]4[C@@]5(C)Cc6nccnc6[C@@](C)(CO)[C@@H]5CC[C@]43C)[C@@H]2C1 | – | 18.17 | inhibition in vivo at 10 mg/kg [15]: 41.9%; IC50 [16]: 2.39 nM; Activity [1]: 2.3%; Activity [12]: 25.4%; solubility ([13]; pH 7.4, read-out: solubility): 1.2 µg/mL (≈ 2.01 µM); Activity [2]: 15.6%
Cc1nc2c(s1)C[C@@]1(C)[C@@H](CC[C@]3(C)[C@@H]1CC=C1[C@@H]4CC(C)(C)CC[C@]4(C(=O)O)CC[C@]13C)[C@]2(C)CO | 96 | 61.78 | –
CC1(C)CC[C@]2(C(=O)OCC(=O)OCCOCCOCCO)CC[C@]3(C)C(=CC[C@@H]4[C@@]5(C)Cc6nccnc6[C@@](C)(CO)[C@@H]5CC[C@]43C)[C@@H]2C1 | 80.5 | 28.76 | –
CCN1CCN(C(=O)[C@]23CCC(C)(C)C[C@H]2C2=CC[C@@H]4[C@@]5(C)Cc6nccnc6[C@@](C)(CO)[C@@H]5CC[C@@]4(C)[C@]2(C)CC3)CC1 | 120 | 16.67 | –
CC1(C)CC[C@]2(C(=O)OCC(=O)OCCOCCO)CC[C@]3(C)C(=CC[C@@H]4[C@@]5(C)Cc6nccnc6[C@@](C)(CO)[C@@H]5CC[C@]43C)[C@@H]2C1 | 81.7 | 26.15 | –
CC1(C)CC[C@]2(C(=O)OCc3ccccc3)CC[C@]3(C)C(=CC[C@@H]4[C@@]5(C)Cc6nccnc6[C@@](C)(COC(=O)CCC(=O)OCCOCCOCCO)[C@@H]5CC[C@]43C)[C@@H]2C1 | 82.5 | 43.54 | solubility ([13]; pH 7.4): Soluble
CC(=O)O[C@H]1C(=O)[C@@]2(C)[C@H]([C@H](OC(=O)c3ccccc3)[C@]3(O)C[C@H](OC(=O)[C@H](O)[C@@H](NC(=O)c4ccccc4)c4ccccc4)C(C)=C1C3(C)C)[C@]1(OC(C)=O)CO[C@@H]1C[C@@H]2O [PACLITAXEL] | – | 103.48 | IC50 [17]: 778 nM; Activity [1]: 2.1%
CC1(C)CC[C@]2(C(=O)OCc3ccccc3)CC[C@]3(C)C(=CC[C@@H]4[C@@]5(C)Cc6cn[nH]c6[C@@](C)(CO)[C@@H]5CC[C@]43C)[C@@H]2C1 | 83.1 | 21.95 | –
CN(C)CCCOC(=O)[C@]12CCC(C)(C)C[C@H]1C1=CC[C@@H]3[C@@]4(C)Cc5nccnc5[C@@](C)(CO)[C@@H]4CC[C@@]3(C)[C@]1(C)CC2 | 67.5 | 12.65 | –
CC1(C)CC[C@]2(C(=O)O)CC[C@]3(C)C(=CC[C@@H]4[C@@]5(C)CC[C@H](O)[C@@](C)(CO)[C@@H]5CC[C@]43C)[C@@H]2C1 [HEDERAGENIN] | – | 107.17 | –
CC1(C)CC[C@]2(C(=O)OCc3ccccc3)CC[C@]3(C)C(=CC[C@@H]4[C@@]5(C)Cc6nccnc6[C@@](C)(COC(=O)CCC(=O)OCCOCCOCCOCCOCCOCCOCCOCCOCCO)[C@@H]5CC[C@]43C)[C@@H]2C1 | 70.6 | 15.38 | solubility ([13]; pH 7.4, read-out: solubility): 546 µg/mL (≈ 500 µM)
CC1(C)CC[C@]2(C(=O)OCC(=O)OCCOCCOCCOCCOCCOCCOCCOCCOCCO)CC[C@]3(C)C(=CC[C@@H]4[C@@]5(C)Cc6nccnc6[C@@](C)(CO)[C@@H]5CC[C@]43C)[C@@H]2C1 | 76 | 25.16 | –
CC1(C)CC[C@]2(C(=O)OCc3ccccc3)CC[C@]3(C)C(=CC[C@@H]4[C@@]5(C)Cc6nccnc6[C@@](C)(COC(=O)CCC(=O)OCCOCCO)[C@@H]5CC[C@]43C)[C@@H]2C1 | 72.7 | 79.47 | solubility ([13]; pH 7.4): Soluble
CC1(C)CC[C@]2(C(=O)OCc3ccccc3)CC[C@]3(C)C(=CC[C@@H]4[C@@]5(C)Cc6nccnc6[C@@](C)(COC(=O)CCC(=O)OCCOCCOCCOCCOCCOCCOCCOCCOCCOCCOCCOCCOCCO)[C@@H]5CC[C@]43C)[C@@H]2C1.CO | 69.7 | 15.93 | solubility ([13]; pH 7.4, read-out: solubility): 789 µg/mL
CC1(C)CC[C@]2(C(=O)OCC(=O)OCCOCCOCCOCCOCCOCCOCCOCCOCCOCCOCCOCCOCCO)CC[C@]3(C)C(=CC[C@@H]4[C@@]5(C)Cc6nccnc6[C@@](C)(CO)[C@@H]5CC[C@]43C)[C@@H]2C1 | 73.3 | 39.13 | –
CC1(C)CC[C@]2(C(=O)OCc3ccccc3)CC[C@]3(C)C(C(=O)C[C@@H]4[C@@]5(C)Cc6nccnc6[C@@](C)(CO)[C@@H]5CC[C@]43C)[C@@H]2C1 (some centres undefined) | 129 | 20.77 | –
